Data from article PMC12815959 (Nature Communications, 2025).
pIC50, pKd: −log10 of the molar value.

Key:
[1] = molecular target: T1, lipopolysaccharide-responsive beige-like anchor protein (LRBA) (Homo sapiens, UniProt P50851); experiment: Nluc complementation with purified LRBA PH; format: cell-based
In short: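 HEK293T cells were transfected with three plasmids and treated with test compound in DMEM assay medium at 250.00, 100.00, 33.30, 10.00, 3.33, 1.00, 0.33, 0.10, 0.03 and 0.01 μM. Inhibition of the CTLA4–LRBA interaction was read as the Nluc/Firefly luciferase ratio by dual-luciferase assay. In the cell-free format, Flag-purified Sm-LRBA PH was preincubated with compound for 2 h at 25 °C. Myc-purified CTLA4 CT-Lg was then added for 18 h at 25 °C.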
Target sequence in this assay (P50851 2073-2489): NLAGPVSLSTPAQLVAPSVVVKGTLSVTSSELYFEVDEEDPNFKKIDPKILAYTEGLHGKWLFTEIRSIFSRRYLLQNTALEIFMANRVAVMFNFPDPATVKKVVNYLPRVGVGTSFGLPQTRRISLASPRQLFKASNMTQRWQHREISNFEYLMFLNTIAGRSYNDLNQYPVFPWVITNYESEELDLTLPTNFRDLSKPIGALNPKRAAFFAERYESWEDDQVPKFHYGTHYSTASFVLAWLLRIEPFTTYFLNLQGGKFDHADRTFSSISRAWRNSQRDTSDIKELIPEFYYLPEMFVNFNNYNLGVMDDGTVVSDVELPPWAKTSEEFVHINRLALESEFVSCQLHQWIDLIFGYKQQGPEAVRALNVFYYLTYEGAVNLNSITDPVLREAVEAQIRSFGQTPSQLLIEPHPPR
Target sequence in this assay (P16410 36-223, further chain): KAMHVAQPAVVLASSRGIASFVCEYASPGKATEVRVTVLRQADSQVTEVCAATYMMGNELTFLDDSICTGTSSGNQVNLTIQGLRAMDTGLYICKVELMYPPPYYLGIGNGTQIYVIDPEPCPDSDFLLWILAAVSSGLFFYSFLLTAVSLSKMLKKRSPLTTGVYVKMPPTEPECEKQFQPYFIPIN

[2] = molecular target: T1, lipopolysaccharide-responsive beige-like anchor protein (LRBA); experiment: ITC with purified LRBA PH domain; format: binding
Target sequence in this assay (P50851 2073-2489 limits assumed): as the sequence (P50851 2073-2489) above

Row | SMILES | pIC50 [1] | pKd [2]
1 | NCC1CCN(c2nccc(-c3ccc4ccccc4c3)n2)CC1 [WAY-262611] | 6.47 | 
2 | c1ccc2ncc(-c3ccnc(N4CCNCC4)n3)cc2c1 [LC427, 3-(2-(piperazin-1-yl)pyrimidin-4-yl) quinoline] |  | 4.71
